In the library only some 1.7% were active in any assay of this set; here they are far more common.
TPT1 inhibitor = Candida albicans TPT1 enzyme inhibitors, primary screen, biochemical, fluorescence polarization. 300,000 compounds, 0.81% hits. AID 1962, 2009. inhibition, % at 5 µM. tRNA 2'-phosphotransferase TPT1 (Candida albicans SC5314). recombinant caTPT1, FP RNA substrate dephosphorylation;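 active = inhibition above the mean of all tested compounds plus 3 SD, set per screening campaign, cut at about 24% in these data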
IDE inh = human IDE inhibitors in live cells, primary screen, fluorescence polarization, HEK cells, FAbetaB substrate. Insulin-degrading enzyme (Homo sapiens), P14735. inhibition, % at 5.59 µM. 320,000 compounds, 0.41% hits. FAbetaB cleavage. AID 434962, 2010;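 active = percent inhibition above the average of all tested compounds plus 3 SD, set per screening campaign, cut at about 16% in these data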;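 also: IDE supplied by intact live HEK cells; FP after avidin binding of uncleaved biotin substrate so inhibition keeps polarization high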
Rpn11 inh = Rpn11 (PSMD14) deubiquitinase inhibitors, primary screen, biochemical, fluorescence polarization, uHTS; 26S proteasome non-ATPase regulatory subunit 14 (Homo sapiens), O00487; human 26S proteasome, Ub4-pepOG fluorescence polarization; 20S core pre-blocked with epoxomicin; calls only at 20 µM; 360,000 compounds, 0.59% hits;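 active = inhibition at 20 µM, scaled to each plate's controls, above about 33%, limit read from the data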
CSN inh = inhibitors of CSN-mediated cullin deneddylation, primary screen, biochemical, fluorescence polarization, uHTS; 360,000 compounds, 0.38% hits; inhibition, % at 12.5 µM; COP9 signalosome complex subunit 5 (Homo sapiens), Q92905; AID 651999, 2013; Purified CSN, SCF-Nedd8-OG deneddylation;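 active = pattern-corrected inhibition above about 35%, with an unprinted fluorescence ratio check between 0.5 and 1.5, limit read from the data, passing the limit was not always enough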
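Assay system: HEK293T-derived human Csn5 enzyme; quantity: 0.24 nM enzyme; medium: Tris/NaCl/DTT buffer, pH 7.5; also added: substrate SCFSkp2-Nedd8OG, 10 nM; doses: 12.5 µM compound; schedule: 90 min reaction at room temperature; signal: FP; read-out: % inhibition of substrate cleavage by Csn5; benchmarks: substrate-only high control, full reaction low control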
IDE act = human IDE activators in live cells, primary screen, fluorescence polarization, HEK cells, FAbeta-B substrate; AID 493087, 2011; Insulin-degrading enzyme (Homo sapiens), P14735; activation, % at 5.96 µM; 340,000 compounds, 0.073% hits; FAbeta-B cleavage; 0% vehicle, 100% cell-free pure enzyme wells;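 active = activation above the mean of all tested compounds plus 3 SD, set per screening campaign, cut at about 17% in these data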
HNF4A DNA FP = change in binding of human HNF4A to DNA, primary screen, biochemical, fluorescence polarization, FITC-DNA. 1 h. activity change, % at 10 µM. 360,000 compounds, 0.3% hits. AID 1224865, 2016; in the data active = activity change above about 30%, passing the limit was not always enough
Target sequence (P41235 whole entry, looked up): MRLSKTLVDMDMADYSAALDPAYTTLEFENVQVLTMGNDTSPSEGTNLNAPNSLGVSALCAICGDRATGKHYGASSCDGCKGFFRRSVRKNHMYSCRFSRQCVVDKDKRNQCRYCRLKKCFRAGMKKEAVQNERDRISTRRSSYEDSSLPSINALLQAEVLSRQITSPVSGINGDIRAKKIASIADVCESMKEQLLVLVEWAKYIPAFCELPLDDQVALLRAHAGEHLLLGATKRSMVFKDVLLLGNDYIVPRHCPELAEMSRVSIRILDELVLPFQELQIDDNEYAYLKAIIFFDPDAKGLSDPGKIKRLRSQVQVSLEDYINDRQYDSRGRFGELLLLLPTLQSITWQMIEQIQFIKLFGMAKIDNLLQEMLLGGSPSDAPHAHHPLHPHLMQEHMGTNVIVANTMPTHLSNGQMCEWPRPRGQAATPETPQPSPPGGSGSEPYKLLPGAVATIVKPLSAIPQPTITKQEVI
IDE cell inh cf = human IDE inhibitors in live cells, confirmation, fluorescence polarization, HEK cells, FAbetaB substrate; shares compounds with IDE inh; FAbetaB cleavage; inhibition, % at 5.59 µM; 1,200 compounds, 51% hits; AID 435028, 2010;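 active = mean inhibition across triplicate wells above the cutoff set by the earlier primary insulin-degrading enzyme screen, cut at about 16% in these data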
HEK293 tox = cytotoxicity in HEK cells, cytotoxicity control for IDE inhibitor project, cell-based, luminescence | HEK293 cytotoxicity, ATP luminescence | 1,200 compounds, 28% hits | inhibition, % at 5.59 µM | shares compounds with IDE inh; in the data active = inhibition above about 22%
IDE FP artifact = fluorescent or optically active artefacts, dose response, artefact control for IDE inhibitor project, biochemical, fluorescence polarization | FP counterscreen for fluorescent artifacts, IDE probe project | shares compounds with IDE inh | 30 tested, under 10 active | IC50, µM; call rule not given here
Of the large screens only hits and unclear results are named; the others gave an inactive call (follow-up assays come after a bar, where shown).

S=c1nccc(-c2cccs2)[nH]1	IDE inh 19.7 | IDE cell inh cf inactive | HEK293 tox inactive
COc1ccc(Cl)cc1NC(=O)CN(C)C(=O)Cc1ccc2c(c1)CCC2	IDE inh 18.4 | IDE cell inh cf 19.1 | HEK293 tox inactive
CSc1ccccc1NC(=O)N1CCC(CO)(CC2CCCCO2)CC1 (configuration not stated)	none
CC(C)n1cnc2c(Nc3ccc(F)c(Cl)c3)nc(NCCO)nc21	none
Cc1ccc(C(=O)NCC(=O)OCC(=O)Nc2cc(S(=O)(=O)N3CCOCC3)ccc2C)cc1	none
N#C/C(=C\c1ccccn1)c1nc2ccccc2s1	IDE inh 28 | IDE cell inh cf 46 | HEK293 tox inactive
CSc1ccccc1C(=O)OCC(=O)NCCN1C(=O)CSC1=O	none (no result: TPT1 inhibitor)
COc1ccc(N=Nc2ccc(O)c3ncccc23)cc1	none
CCCNC(=O)Cn1sc2nc(C)cc(C)c2c1=O	IDE inh 40 | IDE cell inh cf inactive | HEK293 tox 42
COc1ccc(/C=C/C(=O)NCCCc2ccccc2)cc1	none
COc1ccc(OC(C)C(=O)NC2CC(C)(C)NC(C)(C)C2)cc1 (configuration not stated)	none
Oc1c(C=C2N=c3ccccc3=N2)sc(=S)n1-c1ccc2ccccc2c1	none
Cn1c(SCC(=O)c2ccc3c(c2)Cc2ccccc2-3)nnc1-c1ccccc1	IDE inh 28.0, CSN inh 74.4 | IDE cell inh cf inactive | HEK293 tox inactive
O=C(CN(Cc1cccs1)C(=O)CSc1nnc(COc2ccccc2)o1)NC1CCCC1	none
O=C(CSc1nc2[nH]ncc2c(=O)n1-c1ccccc1Cl)N1CCCC1	IDE inh 18 | IDE cell inh cf inactive | HEK293 tox inactive
Cc1ccc2c(c1)C1NC(=S)NC(C)(O2)C1C(=O)Nc1ccc(Cl)cc1 (configuration not stated)	IDE inh 17 | IDE cell inh cf inactive | HEK293 tox inactive
COc1ccc(-c2csc(NC(=O)c3cc(C)oc3C)n2)cc1OC	IDE inh 17 | IDE cell inh cf inactive | HEK293 tox inactive
Cc1ccc(Cn2nc(C)c(NC(=O)C3CC3)c2C)cc1	none
Nc1c(C(=O)O)ccc2c1C(=O)c1ccccc1C2=O	none
CN(C)/C=C1/Sc2ccccc2C1=O	none
O=C(CSc1nnc(-c2cccc(Cl)c2)n1Cc1ccco1)Nc1ccc2cn[nH]c2c1	none (no result: TPT1 inhibitor, IDE inh, Rpn11 inh, CSN inh, IDE act, HNF4A DNA FP) | IDE FP artifact inactive
N#CC1=C(N)NC(=S)C(C(N)=O)C1c1ccccc1F (configuration not stated)	IDE inh 27 | IDE cell inh cf inactive | HEK293 tox inactive
O=C1c2ccccc2C(=O)C1(CO)c1ccccc1	none
N#CC1=C(N)Oc2cc(O)ccc2C1c1ccncc1 (configuration not stated)	IDE inh 131 | IDE cell inh cf inactive | HEK293 tox inactive
O=C(N1CCCCC1)C1(c2ccccc2)CCOCC1	none
Cn1cnc([N+](=O)[O-])c1SCC(=O)NN	none
CC(C)Oc1ccc(S(=O)(=O)N2CCCCC2)cc1NC(=O)C1CCC1	none
COc1ccc(N2CCN(c3ncnc4c3[nH]c3ccccc34)CC2)cc1	IDE inh 35 | IDE cell inh cf 42 | HEK293 tox 64
CCCCOc1ncnc2c1[nH]c1ccc(F)cc12	IDE inh 29.7 | IDE cell inh cf inactive | HEK293 tox 69.8
CC(Oc1ccc2c3c(c(=O)oc2c1)CCCC3)C(=O)NCc1ccncc1 (configuration not stated)	IDE inh 23.6 | IDE cell inh cf 17.5 | HEK293 tox inactive
Cc1ccc(/C([O-])=C(/C(=S)NCc2ccco2)[n+]2ccccc2)cc1	none (no result: Rpn11 inh, CSN inh, IDE act, HNF4A DNA FP)
CCN(C(=O)COC(=O)c1cccnc1SC)C1CCCCC1	none (no result: TPT1 inhibitor)
Cc1cc(C)cc(C(=O)Nc2ccc(NC(=O)c3cccs3)cc2)c1	IDE inh 19 | IDE cell inh cf inactive | HEK293 tox inactive
Cc1ccc(C(=O)C(OC(=O)CNC(=O)c2ccc(Cl)cc2)c2ccccc2)cc1 (configuration not stated)	IDE inh 17 | IDE cell inh cf inactive | HEK293 tox inactive
CCOc1ccc(CN(C)C(=O)CNC(=O)c2ccc3ccccc3c2)cc1OC	IDE inh 16.8 | IDE cell inh cf inactive | HEK293 tox inactive
Cc1cccc(-c2nnc(SCc3nc4ccccc4[nH]3)n2Cc2ccco2)c1	IDE inh 37 | IDE cell inh cf 31 | HEK293 tox inactive | IDE FP artifact inactive
CCc1c(C(=O)N/N=C/c2ccc(OCc3ccc(F)cc3)c(OC)c2)nnn1-c1nonc1N	none
Cn1c(=O)c(Cc2ccccc2)c(O)c2ccccc21	none
O=C(CCn1cccn1)N1CCCC(N2CCN(c3cccc(C(F)(F)F)c3)CC2)C1 (configuration not stated)	none
N=c1c(S(=O)(=O)c2ccc(Br)cc2)cc2c(=O)n3ccccc3nc2n1C1CCCC1	none
COc1ccccc1NC(=O)CSc1nnc(Cc2cc(=O)[nH]c(=O)[nH]2)n1-c1ccccc1	IDE inh 18.5 | IDE cell inh cf inactive | HEK293 tox inactive
COc1ccccc1NC(=O)c1ccc(NC(=O)COC(=O)C2CC2C)cc1 (configuration not stated)	IDE inh 19.2 | IDE cell inh cf inactive | HEK293 tox inactive
CCOC(=O)C1CCCN(C(=O)Cn2sc3nc(C)cc(C)c3c2=O)C1 (configuration not stated)	IDE inh 19 | IDE cell inh cf inactive | HEK293 tox 66
CCOc1ccccc1NC(=O)CSc1nnc2ccc(-c3ccncc3)nn12	IDE inh 22.3 | IDE cell inh cf inactive | HEK293 tox inactive
Cc1c(C)c2ccc(OCC(=O)Nc3cccnc3)c(C)c2oc1=O	none
Cc1nn(C)c(Sc2ccccc2N)c1[N+](=O)[O-]	IDE inh 28 | IDE cell inh cf inactive | HEK293 tox inactive

Source: PubChem
